Assay [1] concerns coagulation in hemostasis. The assay is described as follows: Anticoagulant activity, activated partial thromboplastin time. It is filed as biochemical. Conditions: value (range), n = 6. Put shortly:
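APTT was measured turbidimetrically on a hemocoagulometer using centrifuged citrated blood. Change is given as percent of control with a range in parentheses, n = 6. Significance was tested against control and reference drugs at p ≤ 0.05 or p ≤ 0.001.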

Assay [2] has as its system collagen-induced platelet aggregation. Nature of the assay: Collagen-induced platelet aggregation. The format is cell-based. The gist of the method:
(§1)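 Citrated blood was centrifuged, and platelet aggregation was recorded on an aggregometer using a published method. Collagen induced the latent period; ADP induced maximum amplitude and aggregation rate. Changes are given as percent of control, n = 6. Significance was tested against control and reference drugs at p ≤ 0.05 or p ≤ 0.001.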

In assay [3] the test system is ADP-induced platelet aggregation. Nature of the assay: ADP-induced platelet aggregation. The format is cell-based. The note with it: pro-aggregation activity versus etamsylate. The gist of the method:
as §1

Marks after values point to notes of the source that are not given here.

The record followed here is PMC9007260 (Russian Journal of Organic Chemistry, 2022).

Take `CC(=O)Oc1ccccc1C(=O)O` [Acetylsalicylic acid, reference compound]: the “APTT (activated partial thromboplastin time)” value (shortened to “APTT”) in assay [1] is recorded as “+1.1 (0.5–1.9)^e percent of control”.

For `C[N+](C)(C)CC(=O)NN=C1C(=O)N(CCn2cnc3c(N)ncnc32)c2ccccc21.[Cl-]` [Compound 3a, 2-(2-{1-[2-(6-Amino-9H-purin-9-yl)ethyl]-2-oxo-2,3-dihydro-1H-indol-3-ylidene}hydrazinyl)-N,N,N-trimethyl-2-oxoethan-1-aminium chloride], the “APTT” value in assay [1] is “+3.7 (2.9–5.4)^e percent of control”. As for `Cc1ccc2c(c1)C(=NNC(=O)C[N+](C)(C)C)C(=O)N2CCn1cnc2c(N)ncnc21.[Cl-]` [Compound 3b, 2-(2-{1-[2-(6-Amino-9H-purin-9-yl)ethyl]-5-methyl-2-oxo-2,3-dihydro-1H-indol-3-ylidene}hydrazinyl)-N,N,N-trimethyl-2-oxoethan-1-aminium chloride], in assay [1], the “APTT” value was “+6.5 (4.9–8.3)^c,e percent of control”.

As to `CCc1ccc2c(c1)C(=NNC(=O)C[n+]1ccccc1)C(=O)N2CCn1cnc2c(N)ncnc21.[Cl-]` [Compound 3c, 1-[2-(2-{1-[2-(6-Amino-9H-purin-9-yl)ethyl]-5-ethyl-2-oxo-2,3-dihydro-1H-indol-3-ylidene}hydrazinyl)-2-oxoethyl]pyridinium chloride], the “APTT” value in assay [1] is reported as “+5.3 (4.1–9.6)^c,e percent of control”.

In the case of Sodium heparin [reference compound], the “APTT” value in assay [1] is given as “+20.3 (19.7–21.4)^d percent of control”.

For `Cc1ccc2c(c1)C(=NNC(=O)C[n+]1cccc(C)c1C)C(=O)N2CCn1cnc2c(N)ncnc21.[Br-]` [Compound 3d, 1-[2-(2-{1-[2-(6-Amino-9H-purin-9-yl)ethyl]-5-methyl-2-oxo-2,3-dihydro-1H-indol-3-ylidene}hydrazinyl)-2-oxoethyl]-2,3-dimethylpyridinium bromide], in assay [1], the “APTT” value was “+2.5 (1.8–4.3)^e percent of control”. The same measure, in the same setting: next, `Cn1c(=O)c2c(ncn2CCN2C(=O)C(=NNC(=O)C[N+](C)(C)C)c3ccccc32)n(C)c1=O.[Cl-]` [Compound 4a, 2-[2-(1-{2-[1,3-Dimethyl-2,6-dioxo-2,3-dihydro-1H-purin-7(6H)-yl]ethyl}-2-oxo-2,3-dihydro-1H-indol-3-ylidene)hydrazinyl]-N,N,N-trimethyl-2-oxoethan-1-aminium chloride]: “+8.4 (7.3–10.4)^c,e percent of control”. As to `Cc1ccc2c(c1)C(=NNC(=O)C[N+](C)(C)C)C(=O)N2CCn1cnc2c1c(=O)n(C)c(=O)n2C.[Cl-]` [Compound 4b, 2-[2-(1-{2-[1,3-Dimethyl-2,6-dioxo-2,3-dihydro-1H-purin-7(6H)-yl]ethyl}-5-methyl-2-oxo-2,3-dihydro-1H-indol-3-ylidene)hydrazinyl]-N,N,N-trimethyl-2-oxoethan-1-aminium chloride], in assay [2], the “Effect on latent period (in words)” value was “without affecting the latent period”. The “Platelet aggregation activity relative to etamsylate” value in assay [3] is recorded as “more than twofold”. Also, the “APTT” value in assay [1] is recorded as “+7.3 (5.6–9.4)^c,e percent of control”.
